# Only some compounds are listed: those with a hit (about 2.4% of all), similar ones and a draw of the others.
# RanGTP-Imp inh: inhibitors of RanGTP-importin-beta interaction, primary screen, biochemical, FRET, CFP-Ran, YFP-importin-beta, homogeneous; inhibition, % (test concentration not listed); 300,000 compounds, 1.1% hits; AID 2216; cell-free CFP-Ran/YFP-importin-beta FRET ratio;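 active = more than half of the replicate wells show a fall in the fluorescence ratio signal beyond about 16%, limit read from the data, passing the limit was not always enough; inconclusive = exactly half of the replicate wells pass the set limit; inactive = fewer than half of replicates pass the limit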;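 note: 0% = DMSO wells and 100% = Ran loaded with GDP instead of GTP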
# Runt-CBFb FRET: inhibitors of human RUNX1 Runt domain binding to CBFb. Cerulean-Runt/Venus-CBFb FRET ratio 530/480, 1 h. inhibition, % at 20 µM. 220,000 compounds, 0.46% hits. AID 1496;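 active = inhibition over about 50% at 20 µM in the single-dose screen, limit read from the data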;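 note: 0% = DMSO wells and 100% = excess unlabeled CBFb competitor control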
#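 Reagent – Venus-CBFb binding partner, 100 nM · Assay system – Cerulean-tagged RUNX1 Runt domain (FRET donor) fusion protein · Input – 100 nM per protein · Incubation – two 1 h room-temperature incubations shielded from light · Measured by – FRET fluorescence · Medium – Tris buffer pH 7.5 with salts and BSA · Benchmarks – unlabeled CBFb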
# MEX-5 binding: C. elegans MEX-5 TCR-2 RNA binding activity; 300,000 compounds, 0.38% hits; activity score (negative = inhibition of binding), % at 10 µM; MEX-5/FITC-TCR2 RNA binding, fluorescence polarization; stronger effect = lower value; Q9XUB2;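 active = inhibition past about -25% in most replicates, and total fluorescence under double the plate's negative control median, limit read from the data; inconclusive = replicates evenly split on the limit, or fluorescence at least double controls; inactive = too little inhibition in most replicates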;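 note: 0% = DMSO and -100% = 5 µM competing unlabeled TCR2 RNA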
# Runt-SMMHC FRET: Runt domain-CBFb-SMMHC interaction inhibition | Cerulean-Runt/Venus-CBFb-SMMHC FRET ratio 530/480, 1 h | 220,000 compounds, 0.74% hits | Q01196+Q13951 | AID 1434 | inhibition, % at 20 µM;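 active = mean inhibition across duplicate retests at 20 µM reaching about 50%, limit read from the data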;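 note: 0% = DMSO wells and 100% = wells with excess untagged CBFb-SMMHC; inhibitors lower the FRET ratio by blocking Runt binding to CBFb-SMMHC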
# LANA-H2A inh: blocks KSHV LANA binding to histone H2A/H2B; AID 2629; cell-free LANA-H2A/H2B peptide, fluorescence polarization; 320,000 compounds, 0.6% hits; inhibition, % (no concentration beside the values); Q9QR71; in the data active = inhibition mostly above about 10%, no sharp cut-off; inactive = mostly below about 6.7%
# EBV gp42 block: EBV gp42 inhibition. Q1HVG2. Fluorescence polarization binding assay, mP read-out. inhibition, % (tested at 21.74 µM). 220,000 compounds, 0.42% hits. AID 1085; in the data active = inhibition above about 50%
# Target sequence (Q1HVG2 whole entry, looked up): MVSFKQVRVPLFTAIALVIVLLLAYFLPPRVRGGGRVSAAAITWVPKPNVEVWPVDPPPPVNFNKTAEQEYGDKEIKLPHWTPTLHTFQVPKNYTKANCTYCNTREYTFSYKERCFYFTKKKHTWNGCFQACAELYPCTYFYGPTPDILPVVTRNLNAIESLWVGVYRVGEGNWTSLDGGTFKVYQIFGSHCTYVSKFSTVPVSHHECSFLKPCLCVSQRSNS
# * = called active by the depositor; ? = inconclusive; · = no result shown.
SMILES,RanGTP-Imp inh,Runt-CBFb FRET,MEX-5 binding,Runt-SMMHC FRET,LANA-H2A inh,EBV gp42 block
Cc1c(NC(=O)CN2C(=O)C(=O)c3ccccc32)c(=O)n(-c2ccccc2)n1C,8,-1,0,0,-1,-8
CC(C)Cn1nc(NC(=O)C(C)(C)C)c2cc3ccccc3nc21,-1,11,0,24,9,6
COc1ccc(CCn2c(=N)c(C(=O)NCCN3CCOCC3)cc3c(=O)n4cccc(C)c4nc32)cc1OC,11,·,-1,·,3,·
Cc1cc(C)cc(Oc2nc3ccccn3c(=O)c2/C=C(\C#N)C(=O)NC2CCS(=O)(=O)C2)c1 (stereo not drawn),?,88*,-3,60*,-2,-5
COC(=O)C1=CN(C(C)C)C=C(C(=O)OC)C1c1cccc(OC)c1,66*,72*,1,-16,0,-10
CCCNC(=O)C1CCN(S(=O)(=O)c2ccc3[nH]c(=O)ccc3c2)CC1,-2,·,0,·,20*,·
N#Cc1cc2c(=O)n3ccccc3nc2n(Cc2cccnc2)c1=O,74*,·,-1,·,-26,·
CCCCCOc1ccc(/C=c2\sc3nc(=O)c(-c4ccccc4)nn3c2=O)cc1OC,1,-18,-31*,-30,8,-5
CCCn1nc(-c2ccccc2)c2nc3ccccc3nc21,·,-108,·,35,21,65*
COc1cc2c(cc1OC)CN(CC(=O)Nc1cccc(C)c1)CC2,32*,7,0,21,-3,-2
CCOc1ccc(OCC(=O)Nc2ccc(S(=O)(=O)Nc3cc(C)nc(C)n3)cc2)cc1,2,2,-1,-4,-6,-1
Cc1oc2c(C)c3oc(=O)c(CCC(=O)N4C[C@H]5C[C@@H](C4)c4cccc(=O)n4C5)c(C)c3cc2c1C,3,·,-2,·,35*,·
CNC(=O)C1CCN(S(=O)(=O)c2c(C)noc2/C=C/c2ccccc2F)CC1,-5,·,1,·,17,·
Cc1cc(=O)oc2cc(OC(=O)c3nn(C(C)C)c(=O)c4ccccc34)ccc12,2,42,2,90*,-3,-11
CC(C)OCCCNC(=O)CN1C(=O)CSc2ccc(S(=O)(=O)N3CCCCC3)cc21,3,·,-3,·,22*,·
C=CC1=C(C(=O)O)N2C(=O)[C@@H](NC(=O)/C(=N\O)c3csc(N)n3)[C@H]2SC1 (stereo in doubt),-1,·,-26*,·,-1,·
O=S(=O)([N-]c1nc2ccccc2nc1-[n+]1ccc(-c2ccncc2)cc1)c1ccccc1,-14,-126,-5,-164,-13,56*
CN1CCN(c2ccc(CNS(=O)(=O)Cc3ccc(Cl)cc3)cc2)CC1,2,2,-1,-1,3,3
CC(C)NC(=O)N(C)C[C@H]1Oc2ccc(NS(=O)(=O)c3ccc(F)cc3)cc2C(=O)N([C@H](C)CO)C[C@@H]1C,·,·,·,·,1,·
O=C(NCc1cccnc1)C(=O)Nc1cc2c3c(c1)CC(=O)N3CCC2,2,·,-1,·,-1,·
O=C1CC(=O)Nc2cc(S(=O)(=O)N3CCOc4ccc(Cl)cc43)ccc2N1,0,·,0,·,31*,·
Cc1cc(/C=C2\Cc3ccccc3C2=O)c(C)n1-c1ccccc1,23*,17,-1,16,1,29
CCNC(=O)N(C)C[C@H]1N[C@@](C)(C(=O)OC)[C@H]2C(=O)N(C)C(=O)[C@@H]12,·,·,·,·,-7,·
COc1ccc(N=CC=C2OC(C)(C)C(C)(C)O2)cc1OC,15*,4,-1,-4,-3,-8
Cc1ccc([N+](=O)[O-])cc1N=Nc1c(-c2ccc([N+](=O)[O-])cc2)[nH]n(C(N)=S)c1=O,8,-1,1,-16,·,107*
SMILES,RanGTP-Imp inh,Runt-CBFb FRET,MEX-5 binding,Runt-SMMHC FRET,LANA-H2A inh,EBV gp42 block
CCN1CCN(C(=O)CCc2ccc(S(=O)(=O)NCCc3ccccc3)cc2)CC1,?,0,0,-3,-1,-11
CN(CC(=O)Nc1ccccc1Br)C(=O)c1ccncc1,3,·,3,·,29*,·
COC(=O)CCCC1=CC2=CC(=O)C(C)(OC(=O)c3ccco3)C(=O)C2=CO1 (stereo not drawn),-14,·,-42*,·,7,·
CCCCC(=O)Nc1nn(CC(C)C)c2nc3ccccc3cc12,29*,22,1,42,0,-4
Cc1ccc(NC(=O)CN(C)S(=O)(=O)c2ccc3c(c2)n(C)c(=O)c(=O)n3C)cc1,0,·,-3,·,9,·
CCN(CC)C1=C(Cl)C(=O)C(Cl)C12OCCO2 (stereo not drawn),-1,0,1,-3,12*,-22
Cn1c(NC(=O)c2ccc(F)cc2)nc2ccccc21,-4,·,5,·,-2,·
CCCc1cc(=O)oc2cc(OCC(=O)N(C)C)c(Cl)cc12,0,0,0,2,-1,-3
Nc1nnc(SCC(=O)Nc2cccc(S(N)(=O)=O)c2)s1,-1,0,-1,-3,0,-19
CCC1CCCCN1CCCNC(=O)CN1C(=O)c2cccnc2Oc2ccc(C)cc21 (stereo not drawn),-1,·,1,·,2,·
CN(C)c1ncc(S(=O)(=O)c2ccccc2)c(N)n1,0,1,2,-10,3,-6
Cc1cccc(N(C)S(=O)(=O)c2nnc(NC(=O)c3ccco3)s2)c1,176*,·,-33*,·,-4,·
COC(=O)C1=C(C)N(Cc2ccccc2)C(=NCCCCO)N[C@H]1CCc1ccccc1,0,·,-3,·,1,·
Cc1cccc2cc(/C=C3\N=C(c4ccccc4)OC3=O)c(N3CCOCC3)nc12,-1,-1,-9,-1,8,135*
CCN(C(=O)CSc1nc2ccccc2c(=O)n1C(C)COC)C1CCS(=O)(=O)C1 (stereo not drawn),9,-2,1,4,2,2
O=C(NCCN1CCOCC1)C(Sc1ccccc1)c1ccccc1 (stereo not drawn),-5,-2,-1,0,3,-2
Cc1cccc(S(=O)(=O)N/N=c2\sc3ccccc3n2C)c1,0,0,2,1,4,-1
CC1=C(C(=O)OCCCBr)C(c2ccc3c(c2)OCO3)NC(=O)N1 (stereo not drawn),?,·,0,·,4,·
CC1CCN(S(=O)(=O)c2ccc3[nH]c(=O)[nH]c3c2)CC1,-1,·,0,·,-2,·
Cc1ccc(OCCC(=O)Nc2ccc(S(=O)(=O)Nc3cc(C)nc(C)n3)cc2)cc1,20*,·,2,·,-2,·
N#C/C(=C\c1ccc(F)cc1)C(=O)Nc1ccccn1,39*,·,-2,·,3,·
CCN(C(=O)c1ccco1)C1C2CC3CC(C2)CC1C3 (stereo not drawn),5,·,-2,·,1,·
Oc1cccc(/C=N/Nc2cc(N3CCOCC3)nc(N3CCOCC3)n2)c1,6,1,2,2,-3,-15
O=C(N/N=C/c1c(O)n(Cc2ccccc2)c(=O)c2ccccc12)c1cccnc1,0,36,-7,87*,-1,-71
CC(C)CNS(=O)(=O)c1cc(C(=O)OC2CCOC2=O)c(Cl)cc1Cl (stereo not drawn),-1,·,2,·,-5,·

# Assay outcomes: PubChem BioAssay, several laboratories
